ChEMBL document CHEMBL1122281, “Synthesis and antifilarial activity of N-[4-[[4-alkoxy-3-[(dialkylamino)methyl]phenyl]amino]- 2-pyrimidinyl]-N'-phenylguanidines” (J Med Chem, 1983)

Columns and labels:
Litomosoides carinii [1] = test: Antifilarial activity against Litomosoides carinii infections in the Jird at dose 100 mg/kg administered orally; format: functional; conditions: route oral
How it was run: (§1)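 L. carinii-infected jirds were dosed. Survivors were killed 55–70 days after the first dose, and the pleural and peritoneal cavities were searched for adult worms. Live worms at autopsy were scored as a percentage relative to sham-dosed controls. Adult worm reduction above 60% was the activity criterion.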

Litomosoides carinii [2] = test: Antifilarial activity against Litomosoides carinii infections in the Jird at dose 25 mg/kg administered orally; format: functional; conditions: route oral; how it was run: as §1
[3] = Antifilarial activity against Litomosoides carinii infections in the Jird at dose 100 mg/kg administered subcutaneously; two or more animals died prematurely considered to be drug toxicity.; format: organism-based, Meriones unguiculatus; design: dose 100 mg/kg, route subcutaneous; conditions: gerbil, in vivo, sc
How it was run: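 Jirds infected with Litomosoides carinii. Surviving animals killed 55–70 days after first drug dose; pleural and peritoneal cavities searched for adult worms. Live worm count at autopsy scored as percentage relative to sham-dosed controls. Activity criterion: adult worm reduction exceeding 60%.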

Litomosoides carinii [4] = test: Antifilarial activity against Litomosoides carinii infections in the Jird at dose 25 mg/kg administered subcutaneously; format: functional; conditions: route subcutaneous; how it was run: as §1
Litomosoides carinii [5] = test: Antifilarial activity against Litomosoides carinii infections in the Jird at dose 3 mg/kg administered orally; format: functional; conditions: route oral; how it was run: as §1
Litomosoides carinii [6] = test: Antifilarial activity against Litomosoides carinii infections in the Jird at dose 6 mg/kg administered subcutaneously; format: functional; conditions: route subcutaneous; how it was run: as §1
Litomosoides carinii [7] = test: (§2) Antifilarial activity against Litomosoides carinii infections in the Jird at dose 100 mg/kg administered subcutaneously; format: functional; conditions: route subcutaneous; how it was run: as §1
Litomosoides carinii [8] = test: as §2; format: functional; conditions: route subcutaneous; how it was run: as §1; remark: listed apart in the source
Litomosoides carinii [9] = test: Antifilarial activity against Litomosoides carinii infections in the Jird at dose 200 mg/kg administered orally; format: functional; conditions: route oral; how it was run: as §1
Litomosoides carinii [10] = test: Antifilarial activity against Litomosoides carinii infections in the Jird at dose 400 mg/kg administered subcutaneously; format: functional; conditions: route subcutaneous; how it was run: as §1
Litomosoides carinii [11] = test: Antifilarial activity against Litomosoides carinii infections in the Jird at dose 400 mg/kg administered orally; format: functional; conditions: route oral; how it was run: as §1
Litomosoides carinii [12] = test: Antifilarial activity against Litomosoides carinii infections in the Jird at dose 100 mg/kg administered subcutaneously; conditions: route subcutaneous
Litomosoides carinii [13] = test: Antifilarial activity against Litomosoides carinii infections in the Jird at dose 600 mg/kg administered orally; format: functional; conditions: route oral; how it was run: as §1
Litomosoides carinii [14] = test: Antifilarial activity against Litomosoides carinii infections in the Jird at dose 200 mg/kg administered subcutaneously; format: functional; conditions: route subcutaneous; how it was run: as §1
Litomosoides carinii [15] = test: Antifilarial activity against Litomosoides carinii infections in the Jird at dose 50 mg/kg administered subcutaneously; format: functional; conditions: route subcutaneous; how it was run: as §1
Litomosoides carinii [16] = test: Antifilarial activity against Litomosoides carinii infections in the Jird at dose 6.25 mg/kg administered subcutaneously; format: functional; conditions: route subcutaneous; how it was run: as §1
Litomosoides carinii [17] = test: Antifilarial activity against Litomosoides carinii infections in the Jird at dose 1.56 mg/kg administered subcutaneously; format: functional; conditions: route subcutaneous; how it was run: as §1
Litomosoides carinii [18] = test: Antifilarial activity against infections of Litomosoides carinii in the Jird by oral route(dose (mg/kg) is given in parentheses); format: functional; how it was run: as §1

SMILES: CCNCc1cc(Nc2cc(C(F)(F)F)nc(/N=C(\N)Nc3ccc(Cl)cc3)n2)ccc1OC
- Reduction of live worms (Litomosoides carinii [1]): 100%
- Reduction of live worms (Litomosoides carinii [2]): 94%
- Animals dead [3]: > 2
- Reduction of live worms (Litomosoides carinii [4]): 100%
- Reduction of live worms (Litomosoides carinii [5]): 81%
- Reduction of live worms (Litomosoides carinii [6]): 92%

SMILES: CCN(CC)Cc1cc(Nc2cc(C)nc(/N=C(\N)Nc3cc(Cl)cc(Cl)c3)n2)ccc1O
- Reduction of live worms (Litomosoides carinii [7]): 68%
- Animals dead [3]: > 2
- Reduction of live worms (Litomosoides carinii [8]): 0%

SMILES: CN1CCN(Cc2cc(Nc3cc(C(F)(F)F)nc(/N=C(\N)Nc4ccc(Cl)c(Cl)c4)n3)ccc2O)CC1
- Reduction of live worms (Litomosoides carinii [1]): 100%
- Reduction of live worms (Litomosoides carinii [9]): 100%
- Reduction of live worms (Litomosoides carinii [2]): 100%
- Animals dead [3]: > 2
- Reduction of live worms (Litomosoides carinii [5]): 0%
- Reduction of live worms (Litomosoides carinii [10]): 99%
- Reduction of live worms (Litomosoides carinii [11]): 100%

SMILES: CCOc1ccc(Nc2nc(/N=C(\N)Nc3ccc(Cl)c(Cl)c3)nc3c2CCCC3)cc1CN(CC)CC
- Reduction of live worms (Litomosoides carinii [2]): 54%
- Animals dead [3]: > 2
- Reduction of live worms (Litomosoides carinii [12]): 0%

SMILES: CCCCN(CC)CCNc1cc(C)nc(/N=C(\N)Nc2ccc(Cl)c(Cl)c2)n1
- Reduction of live worms (Litomosoides carinii [13]): 66%

SMILES: CN1CCN(Cc2cc(Nc3cc(C(F)(F)F)nc(/N=C(\N)Nc4ccc(C(F)(F)F)cc4)n3)ccc2O)CC1
- Reduction of live worms (Litomosoides carinii [1]): 100%
- Reduction of live worms (Litomosoides carinii [14]): 96%
- Reduction of live worms (Litomosoides carinii [2]): 40%
- Reduction of live worms (Litomosoides carinii [5]): 5%

SMILES: CCN(CC)C(=O)N1CCN(C)CC1 [DIETHYLCARBAMAZINE]
- Reduction of live worms (Litomosoides carinii [7]): 100%
- Reduction of live worms (Litomosoides carinii [15]): 89%

SMILES: COC(=O)Nc1nc2cc(C(=O)c3ccccc3)ccc2[nH]1 [MEBENDAZOLE]
- Reduction of live worms (Litomosoides carinii [4]): 100%
- Reduction of live worms (Litomosoides carinii [16]): 100%
- Reduction of live worms (Litomosoides carinii [17]): 97%

SMILES: Cc1ccc(C(=O)Nc2ccc(S(=O)(=O)O)c3cc(S(=O)(=O)O)cc(S(=O)(=O)O)c23)cc1NC(=O)c1cccc(NC(=O)Nc2cccc(C(=O)Nc3cc(C(=O)Nc4ccc(S(=O)(=O)O)c5cc(S(=O)(=O)O)cc(S(=O)(=O)O)c45)ccc3C)c2)c1 [SURAMIN]
- Reduction of live worms (Litomosoides carinii [18]): 98%
